The values that follow come from ChEMBL document CHEMBL2331259, “Design, synthesis, biological evaluation and molecular modeling studies of 1-aryl-6-(3,4,5-trimethoxyphenyl)-3(Z)-hexen-1,5-diynes as a new class of potent antitumor agents” (Eur J Med Chem, 2013).

Experiment [1] can be described thus: Cytotoxicity against human BT-483 cells assessed as growth inhibition. It counts as functional, cell-based.
The subject of experiment [2] is HeLa. Kind of experiment: Cytotoxicity against human HeLa cells assessed as growth inhibition. It counts as functional, cell-based.
Experiment [3] concerns SAS. Kind of experiment: Cytotoxicity against human SAS cells assessed as growth inhibition. It counts as functional, cell-based.
Experiment [4] has as its system A549. The experiment can be described thus: Cytotoxicity against human A549 cells assessed as growth inhibition. It counts as functional, cell-based.
For experiment [5], the system named is AGS. The experiment can be described thus: Cytotoxicity against human AGS cells assessed as growth inhibition. It counts as functional, cell-based.
Experiment [6] in a line: Cytotoxicity against human CE81T cells assessed as growth inhibition. It counts as functional, cell-based.
In experiment [7] the test system is PC-3. The experiment can be described thus: Cytotoxicity against human PC3 cells assessed as growth inhibition. It counts as functional, cell-based.
In experiment [8] the test system is SK-HEP1. The experiment can be described thus: Cytotoxicity against human SKHEP1 cells assessed as growth inhibition. It counts as functional, cell-based.
Experiment [9] relates to BT-483. Kind of experiment: Induction of DNA damage in human BT-483 cells assessed as gamma H2AX phosphorylation at Ser139 at 1 to 10 uM after 24 hrs by Western blot analysis. It counts as functional, cell-based. The method in brief: (§1)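 BT483 cells treated 24 h with vehicle (1% DMSO) or compound at various concentrations, PBS-washed and lysed. 50 μg protein run on 15% SDS-PAGE, transferred to PVDF, blocked overnight at 4 °C in 5% nonfat milk. Probed 2 h at room temperature with monoclonal anti-Caspase-3, anti-PARP, anti-phospho-γ-H2AX or anti-β-actin, then secondary IgG (1:5000). ECL detection. Irinotecan served as positive control.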

Experiment [10] deals with BT-483. The experiment can be described thus: Induction of apoptosis in human BT-483 cells assessed as increase in caspase 3 activity at 1 uM after 24 hrs by Western blot analysis. It counts as functional, cell-based. In short, it runs like this:
as §1

Experiment [11] has as its system BT-483. The experiment can be described thus: Induction of apoptosis in human BT-483 cells assessed as PARP cleavage at 1 uM after 24 hrs by Western blot analysis. It counts as functional, cell-based. In short, it runs like this:
as §1

In experiment [12] the target is T1, Tubulin alpha (Homo sapiens) (UniProt P0DPH7+P68366+Q71U36+P68363+Q9BQE3+Q6PEY2+A6NHL2+Q9NY65). Kind of experiment: Binding affinity to Tubulin alpha/beta in human BT-483 cells assessed as microtubule depolymerization at 1 uM after 6 hrs by immunofluorescence analysis. It counts as cell-based. In short, it runs like this:
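BT483 cells held at 4 °C for 4 h to depolymerize microtubules, then incubated at 37 °C for 6 h in medium with DMSO or 1 μM compound. Cells fixed, immunostained with anti-tubulin antibody to view microtubule distribution; nuclei counterstained with DAPI.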

Experiment [13] relates to BT-483. Kind of experiment: Antitumor activity against human BT-483 cells xenografted in nude mouse assessed as decrease in tumor growth at 20 mg/kg/day, ip for 2 weeks measured every 3 days by caliper analysis. It counts as functional, organism-based. The method in brief: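 Nude mice (male, 6–8 weeks, 20–25 g, SPF) inoculated s.c. in left flank with 1×10^6 BT483 cells in 50% matrigel. Treatment began at tumor volume ~20 mm³: i.p. daily for 2 weeks versus DMSO vehicle (n = 5 vehicle, n = 6 treated). Caliper measurement every 3 days from first dose; volume = width × length × height. Mean ± SEM.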

Experiment [14] can be described thus: Cell cycle arrest in human BT-483 cells assessed as accumulation of cells at subG1 phase at 0.2 uM after 24 hrs by flow cytometric analysis. It counts as functional, cell-based. In short, it runs like this: (§2)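 BT-483 cells exposed to DMSO or 0.2 μM compound for 12 and 24 h, harvested, PBS-rinsed, fixed in 80% ethanol and stored at -20 °C. DNA-fluorescence flow cytometry used for cell cycle distribution, including G2/M and sub-G1 fractions.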

The nature of experiment [15]: Cell cycle arrest in human BT-483 cells assessed as accumulation of cells at G2/M phase at 0.2 uM after 12 hrs by flow cytometric analysis. It counts as functional, cell-based. The method in brief:
as §2

Experiment [16] deals with T1, Tubulin alpha (Homo sapiens). Kind of experiment: Binding affinity to Tubulin alpha/beta in human BT-483 cells assessed as microtubule depolymerization at 3.6 uM after 6 hrs by immunofluorescence analysis. It counts as cell-based.
In experiment [17] the test system is BT-483. The experiment can be described thus: Induction of DNA damage in human BT-483 cells assessed as gamma H2AX phosphorylation at Ser139 at 1 uM after 24 hrs by Western blot analysis. It counts as functional, cell-based. The method in brief: as §1

Activity calls are given as the source filed them. The rule behind the calls is not given here.

As to `COc1cc(C#C/C=C\C#Cc2ccccc2SC)cc(OC)c1OC`, the IC50 in [1] came out at 15.2 µM; in experiment [2] it was 15.9 µM; in experiment [3], 12.8 µM; in experiment [4] it was 11.7 µM; in [5] it was 9.53 µM; in experiment [6], 13.9 µM. Moreover, the IC50 is 17.4 µM in experiment [7] and 13.3 µM in experiment [8].
With `COc1cc(C#C/C=C\C#Cc2ccccn2)cc(OC)c1OC`, the IC50 was 0.86 µM in experiment [1]; 0.39 µM in experiment [2]; 1.16 µM in experiment [3]; 3.99 µM in experiment [4]; 0.13 µM in experiment [5]; 6.87 µM in [6]. In addition, the half-maximal inhibitory concentration (IC50) in [7] is 0.51 µM; in experiment [8], 0.43 µM. Also, the outcome in [9], in [10], in [11], in [12], in experiment [13] and in experiment [14] was Active. For the same molecule, the outcome in experiment [15] was Active.
As to `COc1cc(C#C/C=C\C#Cc2ccccc2N)cc(OC)c1OC`, the IC50 in experiment [1] is 1.98 µM; in experiment [2] it was 0.64 µM; in [3] it was 4.53 µM; in [4], 0.57 µM; in experiment [5] it was 0.98 µM; in experiment [6], 8.98 µM. In addition, the IC50 in [7] was determined as 0.73 µM; in experiment [8] it was 0.2 µM.
In the case of `COc1ccccc1C#C/C=C\C#Cc1cc(OC)c(OC)c(OC)c1`, the IC50 was 1.23 µM in experiment [1]; 0.57 µM in experiment [2]; 9.88 µM in experiment [3]; 0.52 µM in [4]; 0.78 µM in experiment [5]; 6.95 µM in [6]. Besides, the figures for the IC50 in experiment [7] and in experiment [8] were 0.62 µM and 0.34 µM, respectively.
For `Nc1ccccc1C#C/C=C\C#Cc1ccccc1C(F)(F)F`, the IC50 is 8.56 µM in experiment [1]; 5.49 µM in experiment [2]; 5.83 µM in [3]; 6.57 µM in experiment [4]; 8.24 µM in experiment [5]; 2.91 µM in [6]. The IC50 in experiment [7] is 8.26 µM; in [8] it was 6.68 µM. In addition, the result in [16] was Active.
In the case of `COc1ccc(C#C/C=C\C#Cc2cc(OC)c(OC)c(OC)c2)c(OC)c1`, the 50% inhibitory concentration (IC50) is 12.8 µM in experiment [2], 17.4 µM in [6], 22.9 µM in experiment [7] and 14.4 µM in [8].
Take `COc1cc2c(c(OC)c1OC)-c1ccc(OC)c(=O)cc1[C@@H](NC(C)=O)CC2` [COLCHICINE]: the IC50 in [1] worked out at 1.45 µM; in experiment [2], 0.66 µM; in experiment [3], 3.5 µM; in experiment [4] it was 0.07 µM; in experiment [5], 0.05 µM; in experiment [6], 1.78 µM. Moreover, the results for the 50% inhibitory concentration (IC50) in [7] and in experiment [8] were 0.06 µM and 0.78 µM, respectively.
As for `COc1cc(C#C/C=C\C#Cc2ccccc2[N+](=O)[O-])cc(OC)c1OC`, the IC50 is 4.24 µM in experiment [1]; 1.89 µM in experiment [2]; 1.37 µM in experiment [3]; 5.71 µM in [4]; 4.66 µM in [5]; 6.91 µM in experiment [6]. In addition, the IC50 in experiment [7] is 4.56 µM; in experiment [8], 1.34 µM.
`COc1ccc(C#C/C=C\C#Cc2cc(OC)c(OC)c(OC)c2)c(N)c1`: the concentration for half-maximal inhibition (IC50) came out at 9.56 µM in experiment [1]; 5 µM in experiment [2]; 12.3 µM in experiment [3]; 6.42 µM in experiment [4]; 5.75 µM in [5]; 30 µM in experiment [6]. Further, the concentration for half-maximal inhibition (IC50) in experiment [7] amounted to 11.7 µM; in [8], 5.23 µM.
Turning to `COc1ccc(C#C/C=C\C#Cc2cc(OC)c(OC)c(OC)c2)c([N+](=O)[O-])c1`, the IC50 in experiment [1] came to 4.53 µM; in experiment [2], 2.26 µM; in experiment [3], 0.65 µM; in [4], 5.95 µM; in experiment [5], 2.78 µM; in experiment [6] it was 6.32 µM. For the same molecule, the IC50 in experiment [7] was 3.79 µM; in [8], 4.28 µM.
On to `COc1cc(C#C/C=C\C#Cc2cc(C(F)(F)F)ccc2N)cc(OC)c1OC`, for which the IC50 in experiment [1] amounted to 21.2 µM; in experiment [2] it was 24.8 µM; in experiment [3], 15.8 µM; in [4] it was 12.4 µM; in experiment [6] it was 21 µM; in [8] it was 28.3 µM.
With `CCc1c2c(nc3ccc(OC(=O)N4CCC(N5CCCCC5)CC4)cc13)-c1cc3c(c(=O)n1C2)COC(=O)[C@]3(O)CC`, in [17], the result was Active.
Consider `COc1cc(C#C/C=C\C#Cc2ccccc2C#N)cc(OC)c1OC`, for which the concentration for half-maximal inhibition (IC50) in [1] is 10.5 µM; in experiment [2], 1.07 µM; in experiment [3] it was 10.6 µM; in experiment [4] it was 0.79 µM; in [5], 4.56 µM; in experiment [6] it was 6.39 µM. Also, the IC50 in [7] amounted to 8.68 µM; in [8], 1.2 µM.
